Ki and Ratio Ki data for 9 compounds are collected here from ChEMBL document CHEMBL4049427, “Use of Molecular Modeling to Design Selective NTS2 Neurotensin Analogues” (J Med Chem, 2017).

Assay [1] has as its target T1, Neurotensin receptor type 2 (Homo sapiens, UniProt O95665). Description: Displacement of 125I-[Tyr3]-NT from human NTS2 receptor. The method in brief: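 Fresh membranes from 1321N1 cells stably expressing hNTS2 (DMEM, 10% FBS, G418). 50 μg membrane incubated with 255 pM 125I-[Tyr3]-NT in 50 mM Tris-HCl pH 7.5, 0.2% BSA with competitor 10^-11 to 10^-5 M, 30 min at 25 °C. Nonspecific binding defined with 10^-5 M NT[8-13]. Filtration, γ-counting. IC50 converted to Ki via Cheng−Prusoff; mean of at least three experiments.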

Assay [2] addresses Neurotensin receptor type 1 (Homo sapiens, UniProt P30989). The assay is described as follows: Displacement of 125I-[Tyr3]-NT from human NTS1 receptor expressed in CHOK1 cell membranes after 30 mins by gamma counting analysis. Background: Loss of bound radioactivity is the signal in a displacement assay; it reports binding, not function.
For assay [3], the target named is T1, Neurotensin receptor type 2. Description: Displacement of 125I-[Tyr3]-NT from human NTS2 receptor expressed in human 1321N1 cell membranes after 30 mins by gamma counting analysis. The method in brief:
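Fresh membranes from 1321N1 cells stably expressing hNTS2 (DMEM, 10% FBS, G418). Nonspecific binding defined with 10^-5 M NT[8-13]. Filtration, γ-counting. IC50 converted to Ki via Cheng−Prusoff; mean of at least three experiments.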

For assay [4], the species on record is Homo sapiens. Description: Selectivity ratio of Ki for human NTS1 receptor expressed in CHOK1 cell membrane to Ki for human NTS2 receptor expressed in human 1321N1 cell membranes. The format is cell-based.
For assay [5], the species on record is Homo sapiens. The assay is described as follows: Selectivity ratio of Ki for human NTS1 receptor expressed in CHOK1 cell membranes to Ki for HA-tagged human NTS1 R212E mutant receptor expressed in HEK293 cell membranes. It is filed as cell-based. The method in brief:
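Ki was taken on two receptors. WT: 15 μg CHO-K1 hNTS1 membrane with 45 pM 125I-[Tyr3]-NT. R212E: HEK293 cells transfected by PEI with HA-tagged hNTS1-R212E, membranes made 48 h later; 50 μg membrane with 130 pM tracer. Both ran in Tris-HCl pH7.5 with 0.2% BSA, 30 min at 25 °C, with filtration and γ-counting. IC50 was converted to Ki by Cheng–Prusoff, and the ratio taken as WT Ki over mutant Ki.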

Assay [6] can be described thus: Displacement of 125I-[Tyr3]-NT from HA-tagged human NTS1 R212E mutant receptor expressed in HEK293 cell membranes after 30 mins by gamma counting analysis. The method in brief:
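Membranes from HEK293 cells transfected with human HA-tagged NTS1-R212E (10 μg DNA, PEI), prepared fresh 48 h post-transfection. 50 μg membrane incubated with 130 pM 125I-[Tyr3]-NT in 50 mM Tris-HCl pH 7.5, 0.2% BSA with competitor 10^-11 to 10^-5 M, 30 min at 25 °C. Nonspecific binding defined with 10^-5 M NT[8-13]. Filtration, γ-counting. IC50 converted to Ki via Cheng−Prusoff; at least three experiments.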

What is called Ki is a dissociation constant, usually derived from enzyme kinetics or from competition with a known ligand. Lower therefore signals a stronger hold on the target.

Square brackets hold non-standard residues; d marks the D form. Peptide text beside a SMILES is read from it. ξ: configuration not given here. ξOrn = NCCCC(N)C(=O)O

Chain of Neurotensin receptor type 1 (P30989 whole entry): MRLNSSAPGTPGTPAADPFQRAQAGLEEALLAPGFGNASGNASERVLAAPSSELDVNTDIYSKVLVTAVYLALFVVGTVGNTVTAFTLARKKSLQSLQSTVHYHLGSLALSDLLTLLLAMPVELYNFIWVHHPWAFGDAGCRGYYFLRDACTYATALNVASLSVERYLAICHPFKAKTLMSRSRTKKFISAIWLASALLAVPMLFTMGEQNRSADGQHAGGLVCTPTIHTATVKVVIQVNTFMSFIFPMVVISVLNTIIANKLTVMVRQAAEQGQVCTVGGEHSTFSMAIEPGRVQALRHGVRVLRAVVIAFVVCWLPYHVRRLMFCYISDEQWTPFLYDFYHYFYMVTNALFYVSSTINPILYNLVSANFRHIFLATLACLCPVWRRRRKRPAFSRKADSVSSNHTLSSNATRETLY
T1 sequence (O95665 whole entry): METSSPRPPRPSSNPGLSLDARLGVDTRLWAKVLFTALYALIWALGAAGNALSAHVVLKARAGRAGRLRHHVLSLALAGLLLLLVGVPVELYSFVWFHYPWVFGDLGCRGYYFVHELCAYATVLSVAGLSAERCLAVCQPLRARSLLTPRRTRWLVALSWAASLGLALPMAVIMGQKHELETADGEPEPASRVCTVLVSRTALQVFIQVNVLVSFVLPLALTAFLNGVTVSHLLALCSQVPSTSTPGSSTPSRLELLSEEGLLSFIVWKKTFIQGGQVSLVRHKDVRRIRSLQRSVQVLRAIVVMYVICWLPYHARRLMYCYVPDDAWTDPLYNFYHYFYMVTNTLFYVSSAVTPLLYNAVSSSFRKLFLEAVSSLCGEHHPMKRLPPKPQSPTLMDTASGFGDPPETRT

Turning to `CC[C@H](C)[C@H](NC(=O)[C@H](Cc1ccc(O)cc1)NC(=O)[C@@H]1CCCN1C(=O)[C@H](CCCCN)NC(=O)[C@@H](N)CCCCN)C(=O)N[C@@H](CC(C)C)C(=O)O`, in assay [1], the affinity corresponds to a Ki of 0.95 nM. That is a sub-nanomolar value.
For `CC[C@H](C)[C@H](NC(=O)C(CCCN)NC(=O)[C@@H]1CCCN1C(=O)[C@H](CCCCN)NC(=O)[C@@H](N)CCCCN)C(=O)N[C@@H](CC(C)C)C(=O)O` (stereo partly drawn) (H-KKP[ξOrn]IL-OH), the Ki in assay [2] is more than 10000 nM; in assay [3], 619 nM.
As to `CC[C@H](C)[C@H](NC(=O)[C@H](CCCCN)NC(=O)[C@@H]1CCCN1C(=O)[C@H](CCCCN)NC(=O)[C@@H](N)CCCCN)C(=O)N[C@H](C[Si](C)(C)C)C(=O)O`, the Ki in assay [3] worked out at 67 nM. The Ratio Ki was 9.9 in the assay filed under Homo sapiens [4] and 5.22 in the assay listed under Homo sapiens [5].
As to `CC[C@H](C)[C@H](NC(=O)[C@H](CCCCN)NC(=O)[C@@H]1CCCN1C(=O)[C@H](CCCCN)NC(=O)[C@@H](N)CCCCN)C(=O)N[C@@H](C[Si](C)(C)C)C(=O)O`, the inhibition constant (Ki) was 663 nM in assay [2] and 127 nM in assay [6].
On to H-KKPDIL-OH, for which the figures for the Ki in assay [2], in assay [3] and in assay [6] were more than 10000 nM, 4200 nM and more than 10000 nM, respectively.
With H-KKPHIL-OH, the figures for the Ki in assay [2] and in assay [3] were 456 nM and 474 nM, respectively. Also, in the assay filed under Homo sapiens [4], the Ratio Ki turned out to be 0.96.
As for H-KKPKIL-OH, the Ki stood at 5700 nM in assay [2], 262 nM in assay [3] and 199 nM in assay [6]. Besides, the Ratio Ki is 21.8 in the assay listed under Homo sapiens [4] and 28.6 in the assay filed under Homo sapiens [5].
`CC[C@H](C)[C@H](NC(=O)[C@H](Cc1ccc(O)cc1)NC(=O)[C@@H]1CCCN1C(=O)[C@H](CCCNC(=N)N)NC(=O)[C@@H](N)CCCNC(=N)N)C(=O)N[C@@H](CC(C)C)C(=O)O` had a Ki in assay [6] of 4.69 nM.
Turning to H-KKPEIL-OH, the Ki in assay [2] is more than 10000 nM; in assay [3] it was 1600 nM; in assay [6], more than 10000 nM.
